From ChEMBL document CHEMBL5370680, “Design and Biological Evaluation of Piperazine-Bearing Nitrobenzamide Hypoxia/GDEPT Prodrugs: The Discovery of CP-506” (ACS Med Chem Lett, 2023)

Legend:
[1] = Selectivity ratio of IC50 for antiproliferative activity against human HCT-116 cells overexpressing cytochrome P450 oxidoreductase assessed as inhibition of cell growth under aerobic condition to IC50 for antiproliferative activity against human HCT-116 cells overexpressing cytochrome P450 oxidoreductase assessed as inhibition of cell growth under anoxic condition; format: functional
Method in brief: (§1)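 Hypoxic cytotoxicity ratio is aerobic IC50 divided by anoxic IC50. Each IC50 comes from a 4 h drug exposure under aerobic or anoxic conditions, followed by 5 days' aerobic regrowth, relative to untreated controls.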

HCT-116 [2] = assay: Antiproliferative activity against human HCT-116 cells overexpressing cytochrome P450 oxidoreductase assessed as inhibition of cell growth incubated for 4 hrs under aerobic condition and measured after 5 days regrowth under aerobic condition; format: functional, cell-based
Method in brief: (§2)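 Low-density monolayer antiproliferative assay. Cells exposed to prodrug for 4 h under aerobic or anoxic conditions, then regrown aerobically for 5 days. IC50 is the concentration giving 50% growth inhibition versus untreated controls. Mean values reported, CV <20%.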

[3] = Selectivity ratio of IC50 for antiproliferative activity against human SiHa cells assessed as inhibition of cell growth under aerobic condition to IC50 for antiproliferative activity against human SiHa cells assessed as inhibition of cell growth under anoxic condition; format: functional; method in brief: as §1
[4] = Selectivity ratio of IC50 for antiproliferative activity against wild type human NCI-H1299 cells to IC50 for antiproliferative activity against human NCI-H1299 cells expressing AKR1C3; format: functional; details: time 4 hrs
Method in brief: (§3)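 Ratio of mean IC50 in non-transfected wild-type cells to mean IC50 in the AKR1C3- or NfsA_Ec-transfected line. IC50 is from a 4 h prodrug exposure and 5 days' regrowth.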

HCT-116 [5] = assay: Antiproliferative activity against human HCT-116 cells in three-dimensional cell culture multicellular layers assessed as log cell killing under aerobic condition at 100 uM; format: functional
Method in brief: (§4)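 HCT116 three-dimensional multicellular layers exposed to 100 μM prodrug under aerobic or anoxic conditions. Clonogenic survivors per MCL counted. Log cell kill = log CS(control) − log CS(treated). Mean of ≥3 independent experiments.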

NCI-H1299 [6] = assay: Antiproliferative activity against wild type human NCI-H1299 cells assessed as cell growth inhibition measured after 4 hrs; format: functional, cell-based; details: NCI-H1299, 4 h
Method in brief: (§5)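 Monolayer antiproliferative assay using wild-type cells and isogenic lines transfected with AKR1C3 or E. coli NfsA. Cells exposed to prodrug for 4 h, then regrown for 5 days. IC50 is 50% growth inhibition versus untreated controls. Mean values reported, CV <20%.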

HCT-116 [7] = assay: Antiproliferative activity against human HCT-116 cells in three-dimensional cell culture multicellular layers assessed as log cell killing under anoxic condition at 100 uM; format: functional; method in brief: as §4
HCT-116 [8] = assay: Antiproliferative activity against wild type human HCT-116 cells assessed as cell growth inhibition measured after 4 hrs; format: functional, cell-based; details: HCT-116, 4 h; method in brief: as §5
HCT-116 [9] = assay: Antiproliferative activity against human HCT-116 cells assessed as inhibition of cell growth incubated for 4 hrs under aerobic condition and measured after 5 days regrowth under aerobic condition; format: functional, cell-based; method in brief: as §2
HCT-116 [10] = assay: Antiproliferative activity against human HCT-116 cells expressing AKR1C3 assessed as cell growth inhibition measured after 4 hrs; format: functional, cell-based; details: HCT-116, 4 h; method in brief: as §5
[11] = Selectivity ratio of IC50 for antiproliferative activity against wild type human HCT-116 cells to IC50 for antiproliferative activity against human HCT-116 cells expressing NfsA of Escherichia coli; format: functional; details: time 4 hrs; method in brief: as §3
[12] = Selectivity ratio of IC50 for antiproliferative activity against wild type human NCI-H1299 cells to IC50 for antiproliferative activity against human NCI-H1299 cells expressing NfsA of Escherichia coli; format: functional; details: time 4 hrs; method in brief: as §3
SiHa [13] = assay: Antiproliferative activity against human SiHa cells assessed as inhibition of cell growth incubated for 4 hrs under anoxic condition and measured after 5 days regrowth under aerobic condition; format: functional, cell-based; method in brief: as §2
NCI-H1299 [14] = assay: Antiproliferative activity against human NCI-H1299 cells expressing NfsA of Escherichia coli assessed as cell growth inhibition measured after 4 hrs; format: functional; details: NCI-H1299, 4 h; method in brief: as §5
NCI-H1299 [15] = assay: Antiproliferative activity against human NCI-H1299 cells expressing AKR1C3 assessed as cell growth inhibition measured after 4 hrs; format: functional, cell-based; details: NCI-H1299, 4 h; method in brief: as §5
[16] = Selectivity ratio of IC50 for antiproliferative activity against wild type human HCT-116 cells to IC50 for antiproliferative activity against human HCT-116 cells expressing AKR1C3; format: functional; details: time 4 hrs; method in brief: as §3
[17] = Selectivity ratio of IC50 for antiproliferative activity against human HCT-116 cells assessed as inhibition of cell growth under aerobic condition to IC50 for antiproliferative activity against human HCT-116 cells assessed as inhibition of cell growth under anoxic condition; format: functional; method in brief: as §1
HCT-116 [18] = assay: Antiproliferative activity against human HCT-116 cells in three-dimensional cell culture multicellular layer expressing NfsA of Escherichia coli assessed as fold change in plating efficiency at 10 uM; format: functional
Method in brief: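 Mixed MCLs of wild-type HCT116 with 3% NfsA_Ec-expressing cells, against 100% wild-type MCLs, exposed to 10 μM prodrug. Clonogenic plating efficiency measured. Fold change is the plating-efficiency ratio between wild-type and transfected MCLs. ≥3 independent experiments.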

HCT-116 [19] = assay: Antiproliferative activity against human HCT-116 cells overexpressing cytochrome P450 oxidoreductase assessed as inhibition of cell growth incubated for 4 hrs under anoxic condition and measured after 5 days regrowth under aerobic condition; format: functional, cell-based; method in brief: as §2
SiHa [20] = assay: Antiproliferative activity against human SiHa cells assessed as inhibition of cell growth incubated for 4 hrs under aerobic condition and measured after 5 days regrowth under aerobic condition; format: functional, cell-based; method in brief: as §2
HCT-116 [21] = assay: Antiproliferative activity against human HCT-116 cells assessed as inhibition of cell growth incubated for 4 hrs under anoxic condition and measured after 5 days regrowth under aerobic condition; format: functional, cell-based; method in brief: as §2
[22] = Octanol/water partition coefficient, log D of the compound at pH 7.4; format: physicochemical
Method in brief: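 Octanol–water partition coefficient by shake-flask method at pH 7.4.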

HCT-116 [23] = assay: Antiproliferative activity against human HCT-116 cells in three-dimensional cell culture multicellular layer expressing AKR1C3 assessed as fold change in plating efficiency at 10 uM; format: functional
Method in brief: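 100% AKR1C3-expressing HCT116 MCLs, against wild-type HCT116 MCLs, exposed to 10 μM prodrug. Clonogenic plating efficiency measured. Fold change is the plating-efficiency ratio between wild-type and transfected MCLs. ≥3 independent experiments.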

HCT-116 [24] = assay: Antiproliferative activity against human HCT-116 cells expressing NfsA of Escherichia coli assessed as cell growth inhibition measured after 4 hrs; format: functional; details: HCT-116, 4 h; method in brief: as §5
[25] = Metabolic stability in mouse liver microsome assessed as half life in presence of NADPH by LC-MS/MS analysis; format: ADME; details: liver microsomes
Method in brief: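 Male mouse hepatic microsomes incubated with prodrug for 30 min, with or without NADPH cofactor. Percentage of parent compound remaining tracked from triplicate incubations. Half-life estimated from this loss.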

[26] = Toxicity in NIH-III nude mouse xenografted with human HCT-116 cells expressing NfsA of Escherichia coli assessed as body weight loss at 1000 micromol/kg, ip BID; format: organism-based; details: in vivo, at 1000 µmol/kg
[27] = Toxicity in NIH-III nude mouse xenografted with human HCT-116 cells expressing NfsA of Escherichia coli assessed as body weight loss at 1000 micromol/kg, ip BID measured on day 6; format: organism-based; details: in vivo, 144 h, at 1000 µmol/kg, time 6 day
[28] = Toxicity in NIH-III nude mouse xenografted with human HCT-116 cells expressing NfsA of Escherichia coli assessed as body weight loss at 1000 micromol/kg, ip BID measured on day 16; format: organism-based; details: in vivo, 384 h, dose 1000 µmol/kg, time 16 day

SMILES	Ratio IC50 [1]	IC50 (HCT-116 [2]) [µM]	Ratio IC50 [3]	Ratio IC50 [4]	IC50 (NCI-H1299 [6]) [µM]	IC50 (HCT-116 [8]) [µM]	IC50 (HCT-116 [10]) [µM]	Ratio IC50 [11]	Ratio IC50 [12]	IC50 (SiHa [13]) [µM]	IC50 (NCI-H1299 [14]) [µM]	IC50 (NCI-H1299 [15]) [µM]	Ratio IC50 [16]	fold change (FC) (HCT-116 [18])	IC50 (HCT-116 [19]) [µM]	IC50 (SiHa [20]) [µM]	IC50 (HCT-116 [21]) [µM]	logD [22]	fold change (FC) (HCT-116 [23])	IC50 (HCT-116 [24]) [µM]	other results
CN1CCN(C(=O)c2cc(N(CCBr)CCBr)c(S(C)(=O)=O)cc2[N+](=O)[O-])CC1	93	82	15	1	98	102	70	1146	636	16	0.154	102	1.5	1531	0.88	241	24	1.4	1.1	0.089	LCK (HCT-116 [5]): 2.3; LCK (HCT-116 [7]): 0.016; IC50 (HCT-116 [9]): 160 µM; Ratio IC50 [17]: 6.6
CN1CCN(C(=O)c2cc(N(CCBr)CCOS(C)(=O)=O)c(S(C)(=O)=O)cc2[N+](=O)[O-])CC1	87	139	12							47					1.6	561	23	0.3			LCK (HCT-116 [5]): 2.3; LCK (HCT-116 [7]): 0.016; IC50 (HCT-116 [9]): 368 µM; Ratio IC50 [17]: 16
CCN1CCN(C(=O)c2cc(N(CCBr)CCOS(C)(=O)=O)c(S(=O)(=O)CC)cc2[N+](=O)[O-])CC1	44	122	>20							15					2.8	> 300	18	1			LCK (HCT-116 [5]): 2.3; LCK (HCT-116 [7]): 0.016
CCN1CCN(C(=O)c2cc(N(CCBr)CCBr)c(S(C)(=O)=O)cc2[N+](=O)[O-])CC1	82	54	16	1	71	77	49	740	406	10	0.175	71	1.6	825	0.66	164	21	1.7	1.2	0.104	half-life [25]: 6.05 min; Activity [26]: < 10%; Activity [27]: <= 7%; Activity [28]: Non-Toxic; LCK (HCT-116 [5]): 2.3; LCK (HCT-116 [7]): 0.016; IC50 (HCT-116 [9]): 145 µM; Ratio IC50 [17]: 6.9
CCN1CCN(C(=O)c2cc(N(CCBr)CCOS(C)(=O)=O)c(S(C)(=O)=O)cc2[N+](=O)[O-])CC1 [CP-506]	93	112	21							22					1.2	459	14	0.6			half-life [25]: 41.2 min; LCK (HCT-116 [5]): 2.3; LCK (HCT-116 [7]): 0.016; IC50 (HCT-116 [9]): 288 µM; Ratio IC50 [17]: 21
CC(C)N1CCN(C(=O)c2cc(N(CCBr)CCBr)c(S(C)(=O)=O)cc2[N+](=O)[O-])CC1				0.9	59	61	53	462	206		0.287	69	1.2	1943				1.9	0.9	0.132	
CS(=O)(=O)OCCN(CCBr)c1c(C(=O)NCCO)cc([N+](=O)[O-])cc1[N+](=O)[O-]	293	41	7	15	114	66	1.1	4125	2375	2.7	0.048	7.4	60	29	0.14	19	2.5	1	100500	0.016	IC50 (HCT-116 [9]): 38 µM; Ratio IC50 [17]: 15
CCS(=O)(=O)c1cc([N+](=O)[O-])c(C(=O)N2CCN(C)CC2)cc1N(CCBr)CCBr				1.5	85	83	73	359	156		0.546	58	1.1	709				2.2	1.1	0.231	
CCS(=O)(=O)c1cc([N+](=O)[O-])c(C(=O)N2CCN(C(C)C)CC2)cc1N(CCBr)CCBr				0.7	49	65	70	131	73		0.685	67	0.9	351				2.5	0.9	0.496	
CCN1CCN(C(=O)c2cc(N(CCBr)CCBr)c(S(=O)(=O)CC)cc2[N+](=O)[O-])CC1	21	60	11	1.2	67	95	62	511	121	23	0.552	54	1.5	5178	2.8	253	27	2.1	0.9	0.186	Activity [26]: < 10%; Activity [27]: <= 7%; Activity [28]: Non-Toxic; LCK (HCT-116 [5]): 2.3; LCK (HCT-116 [7]): 0.016; IC50 (HCT-116 [9]): 142 µM; Ratio IC50 [17]: 5.3
